We go through 20 compounds from ChEMBL document CHEMBL1136891, “1,3-dialkyl-8-N-substituted benzyloxycarbonylamino-9-deazaxanthines as potent adenosine receptor ligands: Design, synthesis, structure-affinity and structure-selectivity relationships” (Bioorg Med Chem, 2009).

One data set is filed under the species Homo sapiens. As to the kind of experiment: Selectivity index, ratio of Ki for human recombinant adenosine A2A receptor to Ki for human recombinant adenosine A2B receptor. In outline:
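Competition binding on membranes at 25 °C for 30 min, then filtration and beta scintillation counting. hA2A: transfected HeLa cells, 3 nM [3H]ZM241385, non-specific binding with 50 µM NECA. hA2B: transfected HEK-293 cells, 35 nM [3H]DPCPX, non-specific binding with 400 µM NECA. Ki values are means of two independent duplicate experiments. SI = Ki hA2A / Ki hA2B.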

In data set [1] the target is T1, Adenosine receptor A2a (Homo sapiens, UniProt P29274). As to the kind of experiment: Displacement of [3H]ZM241385 from human recombinant adenosine A2A receptor expressed in HeLa cells by beta scintillation counter. The class given is cell-based.
Data set [2] concerns the target T2, Adenosine receptor A2b (Homo sapiens, UniProt P29275).
T2 sequence (P29275 whole entry): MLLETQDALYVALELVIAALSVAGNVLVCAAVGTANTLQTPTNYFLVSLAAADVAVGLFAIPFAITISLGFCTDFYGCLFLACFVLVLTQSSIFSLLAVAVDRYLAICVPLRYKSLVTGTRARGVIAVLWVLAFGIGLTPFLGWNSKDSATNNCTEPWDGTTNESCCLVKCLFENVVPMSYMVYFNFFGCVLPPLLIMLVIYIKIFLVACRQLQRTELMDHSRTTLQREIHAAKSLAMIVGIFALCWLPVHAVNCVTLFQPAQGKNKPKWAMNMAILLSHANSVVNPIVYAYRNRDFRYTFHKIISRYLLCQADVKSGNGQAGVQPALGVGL
As to the kind of experiment: Displacement of [3H]DPCPX from human recombinant adenosine A2B receptor expressed in HEK293 cells by beta scintillation counter. The class given is cell-based. The essentials:
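Competition binding on membranes from transfected HEK-293 cells expressing hA2B, using 35 nM [3H]DPCPX. Non-specific binding was defined with NECA. Incubation was 30 min at 25 °C, followed by filtration and scintillation counting. Ki values are means of two independent experiments in duplicate.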

A further data set addresses T3, Adenosine receptor A1 (Homo sapiens, UniProt P30542).
T3 sequence (P30542 whole entry): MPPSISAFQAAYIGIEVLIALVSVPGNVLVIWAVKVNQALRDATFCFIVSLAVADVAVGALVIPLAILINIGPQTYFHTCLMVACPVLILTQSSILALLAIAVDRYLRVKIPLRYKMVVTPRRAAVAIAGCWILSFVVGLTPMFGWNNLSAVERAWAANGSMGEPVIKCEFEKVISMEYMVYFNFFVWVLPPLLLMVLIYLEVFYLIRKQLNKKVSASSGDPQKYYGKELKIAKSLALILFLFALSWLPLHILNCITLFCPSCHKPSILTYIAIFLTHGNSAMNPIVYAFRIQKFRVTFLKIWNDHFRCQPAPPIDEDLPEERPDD
As to the kind of experiment: Displacement of [3H]DPCPX from human recombinant adenosine A1 receptor expressed in CHO cells by beta scintillation counter. The class given is cell-based. The essentials: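 Membranes from CHO cells expressing hA1, labelled with 2 nM [3H]DPCPX. Non-specific binding was defined with excess (R)-PIA. Incubated 25 °C for 60 min, then filtered and counted. Ki values are means of two independent experiments with duplicate points.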

In another data set the target is T4, Adenosine receptor A3 (Homo sapiens, UniProt P0DMS8).
T4 sequence (P0DMS8 whole entry): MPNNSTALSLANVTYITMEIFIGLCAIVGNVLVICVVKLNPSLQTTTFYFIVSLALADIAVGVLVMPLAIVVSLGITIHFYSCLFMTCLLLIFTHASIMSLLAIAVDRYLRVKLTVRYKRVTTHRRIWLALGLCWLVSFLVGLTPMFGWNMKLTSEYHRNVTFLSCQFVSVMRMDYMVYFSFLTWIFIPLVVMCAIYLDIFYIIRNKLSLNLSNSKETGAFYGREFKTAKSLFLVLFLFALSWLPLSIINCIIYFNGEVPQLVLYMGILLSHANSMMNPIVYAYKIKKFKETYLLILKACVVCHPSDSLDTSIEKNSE
Briefly: Displacement of [3H]NECA from human recombinant adenosine A3 receptor expressed in HeLa cells by beta scintillation counter. The class given is cell-based. In outline:
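HeLa-hA3 membranes labelled with 30 nM [3H]NECA. Non-specific binding was defined with (R)-PIA. Incubation was 180 min at 25 °C, then filtration and scintillation counting. Ki values are means of two independent experiments with duplicate points.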

Data set [3] is described as follows: Solubility in water. The class given is physicochemical. The essentials:
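Compound stock at 1 mg/ml in DMSO, added in small portions (typically 14 additions) to 50 mM Tris/HCl pH 7.4 at room temperature, keeping final DMSO below 5%. Precipitation was detected as light-scattering absorbance at 600–820 nm. The solubility limit was taken from a bilinear fit of absorbance versus DMSO added. Mean ± SEM of two assays.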

Data set [4] deals with T5, Adenosine receptor A2b (Rattus norvegicus, UniProt P29276).
T5 sequence (P29276 whole entry): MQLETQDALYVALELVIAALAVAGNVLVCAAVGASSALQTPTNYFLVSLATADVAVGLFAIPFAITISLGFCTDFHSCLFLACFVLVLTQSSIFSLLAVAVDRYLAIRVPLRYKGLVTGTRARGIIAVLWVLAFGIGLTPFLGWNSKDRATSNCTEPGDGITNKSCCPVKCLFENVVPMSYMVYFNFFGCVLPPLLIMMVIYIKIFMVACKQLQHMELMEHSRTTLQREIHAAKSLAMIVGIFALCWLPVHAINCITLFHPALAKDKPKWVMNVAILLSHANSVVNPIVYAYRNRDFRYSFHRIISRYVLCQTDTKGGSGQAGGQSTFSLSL
As to the kind of experiment: Antagonist activity at adenosine A2B receptor in Wistar-Kyoto rat colon assessed as inhibition of NECA-induced relaxation after 30 mins. The conditions noted are these: read-out: pA2 (converted).

Data set [5] addresses Adenosine receptor A2a (Rattus norvegicus, UniProt P30543). Briefly: Antagonist activity at adenosine A2A receptor in Wistar-Kyoto rat aorta assessed as inhibition of phenylephrine-induced contraction treated 30 mins before phenylephrine challenge measured after 60 mins.
In data set [6] the target is T6, Adenosine receptor A2b (Homo sapiens) (UniProt P29275).
T6 sequence (whole entry): T2 sequence (P29275 whole entry)
As to the kind of experiment: Displacement of [3H]DPCPX from human recombinant adenosine A2B receptor expressed in HEK293 cells at 1 uM by beta scintillation counter. The format is cell-based.

In data set [7] the target is T1, Adenosine receptor A2a. As to the kind of experiment: Displacement of [3H]ZM241385 from human recombinant adenosine A2A receptor expressed in HeLa cells at 1 uM by beta scintillation counter.

SMILES strings stand for the structures. Converted amounts (≈) assume the structure as drawn.

T1 sequence (P29274 whole entry): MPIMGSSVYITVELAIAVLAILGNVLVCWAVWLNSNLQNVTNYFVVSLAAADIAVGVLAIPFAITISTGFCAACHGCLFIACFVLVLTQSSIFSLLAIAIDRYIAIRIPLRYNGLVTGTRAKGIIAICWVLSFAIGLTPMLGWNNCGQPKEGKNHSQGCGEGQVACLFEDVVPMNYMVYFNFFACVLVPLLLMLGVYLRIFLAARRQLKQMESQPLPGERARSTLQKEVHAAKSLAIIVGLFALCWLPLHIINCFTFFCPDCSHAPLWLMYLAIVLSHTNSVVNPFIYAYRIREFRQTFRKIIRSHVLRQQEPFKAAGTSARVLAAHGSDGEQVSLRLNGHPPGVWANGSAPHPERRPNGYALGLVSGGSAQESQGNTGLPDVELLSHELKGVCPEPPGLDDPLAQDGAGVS
Adenosine receptor A2a (Rattus norvegicus, UniProt P30543), sequence (P30543 whole entry): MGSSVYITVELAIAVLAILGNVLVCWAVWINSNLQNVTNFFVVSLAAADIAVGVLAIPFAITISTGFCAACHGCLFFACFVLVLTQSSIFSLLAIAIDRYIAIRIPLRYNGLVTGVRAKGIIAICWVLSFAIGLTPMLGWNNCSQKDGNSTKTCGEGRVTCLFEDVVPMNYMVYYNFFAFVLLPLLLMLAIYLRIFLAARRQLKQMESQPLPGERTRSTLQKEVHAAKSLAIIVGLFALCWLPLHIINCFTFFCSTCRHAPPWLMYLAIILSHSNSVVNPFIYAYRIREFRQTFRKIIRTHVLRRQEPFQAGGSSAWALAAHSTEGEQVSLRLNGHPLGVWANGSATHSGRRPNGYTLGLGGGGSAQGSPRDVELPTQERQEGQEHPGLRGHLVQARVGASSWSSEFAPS

Take `CCCn1c(=O)c2[nH]c(-c3ccc(COC(=O)Nc4ccsc4)cc3)cc2n(CCC)c1=O`: in the data set listed under Homo sapiens, the Ratio Ki worked out at 6.6. Further, the Ki on Adenosine receptor A2a [1] is 3310 nM; on Adenosine receptor A2b [2], 501 nM.
In the case of `Cn1c(=O)c2[nH]c(-c3ccc(COC(=O)Nc4ccc(F)cc4)cc3)cc2n(C)c1=O`, the inhibition constant Ki was 17.8 nM at Adenosine receptor A1, 72.4 nM at Adenosine receptor A2a [1], 871 nM on Adenosine receptor A3 and 9.5 nM on Adenosine receptor A2b [2]. Besides, the Ratio Ki in the data set listed under Homo sapiens amounted to 7.6.
With `CCCn1c(=O)c2[nH]c(-c3ccc(COC(=O)Nc4cccs4)cc3)cc2n(CCC)c1=O`, the Ratio Ki in the data set filed under Homo sapiens came out at 3.7. Also, the results for the Ki on Adenosine receptor A2a [1] and at Adenosine receptor A2b [2] were 2240 nM and 602 nM, respectively.
Regarding `Cn1c(=O)c2[nH]c(-c3ccc(COC(=O)N4CCc5ccccc5C4)cc3)cc2n(C)c1=O`, in the data set filed under Homo sapiens, the Ratio Ki was found to be 20.4. The Ki was 43.7 nM on Adenosine receptor A2a [1] and 2.1 nM at Adenosine receptor A2b [2].
The matching figures for `Cn1c(=O)c2[nH]c(-c3ccc(COC(=O)Nc4ccccn4)cc3)cc2n(C)c1=O`: 6, 490 nM and 81.3 nM.
Take `Cn1c(=O)c2[nH]c(-c3ccc(COC(=O)Nc4ccco4)cc3)cc2n(C)c1=O`: in the data set listed under Homo sapiens, the Ratio Ki was 5.6. The Ki on Adenosine receptor A2a [1] worked out at 18.2 nM; at Adenosine receptor A2b [2], 3.2 nM.
The matching figures for `Cn1c(=O)c2[nH]c(-c3ccc(COC(=O)Nc4cccs4)cc3)cc2n(C)c1=O`: 15.1, 15.1 nM and 1 nM.
The matching figures for `CCCn1c(=O)c2[nH]c(-c3ccc(COC(=O)N4CCN(c5ccc(F)cc5)CC4)cc3)cc2n(CCC)c1=O`: 1.2, 50.1 nM and 42.7 nM.
Consider `Cn1c(=O)c2[nH]c(-c3ccc(COC(=O)Nc4ccccc4)cc3)cc2n(C)c1=O`, for which the Ki came to 2.2 nM on Adenosine receptor A1, 34.7 nM at Adenosine receptor A2a [1], 275 nM on Adenosine receptor A3 and 2.8 nM on Adenosine receptor A2b [2]. Further, in the data set listed under Homo sapiens, the Ratio Ki stood at 12.6.
The matching figures for `CCCn1c(=O)c2[nH]c(-c3ccc(COC(=O)Nc4ccc(F)cc4)cc3)cc2n(CCC)c1=O`: 0.4 nM, 118 nM, 71 nM, 2 nM and 59.
With `Cn1c(=O)c2[nH]c(-c3ccc(COC(=O)Nc4ccsc4)cc3)cc2n(C)c1=O`, the solubility in data set [3] was 21.5 µg/mL (≈ 52.4 µM). Besides, the Kb at Adenosine receptor A2b [4] is 2.19 nM; on Adenosine receptor A2a [5] it was 28.2 nM. Besides, the Ki at Adenosine receptor A1 came to 10 nM; on Adenosine receptor A2a [1], 10.5 nM; on Adenosine receptor A3, 363 nM; on Adenosine receptor A2b [2] it was 0.8 nM. In addition, the Ratio Ki in the data set filed under Homo sapiens was 12.6.
Consider `Cn1c(=O)c2[nH]c(-c3ccc(COC(=O)N4CCN(c5ccccc5)CC4)cc3)cc2n(C)c1=O`, for which the Ratio Ki in the data set filed under Homo sapiens was 11.5. Further, the Ki at Adenosine receptor A2a [1] was found to be 132 nM; at Adenosine receptor A2b [2] it was 11.5 nM.
With `CCCn1c(=O)c2[nH]c(-c3ccc(COC(=O)Nc4cnccn4)cc3)cc2n(CCC)c1=O`, the Ratio Ki in the data set listed under Homo sapiens came out at 4.6. The values for the Ki on Adenosine receptor A2a [1] and at Adenosine receptor A2b [2] were 35.5 nM and 7.8 nM, respectively.
On to `CCCn1c(=O)c2[nH]c(-c3ccc(COC(=O)Nc4ccon4)cc3)cc2n(CCC)c1=O`, for which the Ratio Ki in the data set listed under Homo sapiens was found to be 12.9. The Ki stood at 21.9 nM at Adenosine receptor A2a [1] and 1.7 nM at Adenosine receptor A2b [2].
Turning to `CCCn1c(=O)c2[nH]c(-c3ccc(COC(=O)Nc4ccccc4)cc3)cc2n(CCC)c1=O`, the solubility in data set [3] worked out at 27 µg/mL (≈ 58.6 µM). The Ki at Adenosine receptor A1 amounted to 20.4 nM; on Adenosine receptor A2a [1], 28.8 nM; at Adenosine receptor A3 it was 331 nM; on Adenosine receptor A2b [2] it was 7.1 nM. Besides, the Ratio Ki in the data set listed under Homo sapiens is 4.1.
For `CCCn1c(=O)c2[nH]c(-c3ccc(COC(=O)N4CCN(c5cccc(Cl)c5)CC4)cc3)cc2n(CCC)c1=O`, the Ratio Ki in the data set listed under Homo sapiens was 1.2. Besides, the Ki at Adenosine receptor A2a [1] was determined as 28.2 nM; at Adenosine receptor A2b [2] it was 24 nM.
The like results for `CCCn1c(=O)c2[nH]c(-c3ccc(COC(=O)Nc4cc[nH]n4)cc3)cc2n(CCC)c1=O` were, in that order, 1.7, 10 nM and 5.9 nM.
On to `Cn1c(=O)c2[nH]c(-c3ccc(COC(=O)NCc4ccccc4)cc3)cc2n(C)c1=O`, for which the Ratio Ki in the data set filed under Homo sapiens amounted to 61.6. Moreover, the Ki on Adenosine receptor A2a [1] amounted to 1000 nM; on Adenosine receptor A2b [2] it was 16.2 nM.
On to `CCCn1c(=O)c2[nH]c(-c3ccc(COC(=O)N4CCN(c5ccccc5)CC4)cc3)cc2n(CCC)c1=O`, for which, in [6], the inhibition was found to be 46%. The Ki on Adenosine receptor A2a [1] came out at 447 nM.
For `CCCn1c(=O)c2[nH]c(-c3ccc(COC(=O)Nc4ccccc4)cc3)cc2n(C)c1=O`, the inhibition at Adenosine receptor A2a [7] was found to be 15%. Also, the Ki on Adenosine receptor A2b [2] amounted to 13.8 nM.
